According to ChEMBL document CHEMBL1131510, “An endogenous sleep-inducing compound is a novel competitive inhibitor of fatty acid amide hydrolase” (Bioorg Med Chem Lett, 1998):

Legend:
[1] = biological target: T1, Fatty-acid amide hydrolase 1 (Homo sapiens, UniProt O00519); test: Concentration required to inhibit Fatty-acid amide hydrolase (FAAH) at pH 7.0
T1 sequence (O00519 whole entry): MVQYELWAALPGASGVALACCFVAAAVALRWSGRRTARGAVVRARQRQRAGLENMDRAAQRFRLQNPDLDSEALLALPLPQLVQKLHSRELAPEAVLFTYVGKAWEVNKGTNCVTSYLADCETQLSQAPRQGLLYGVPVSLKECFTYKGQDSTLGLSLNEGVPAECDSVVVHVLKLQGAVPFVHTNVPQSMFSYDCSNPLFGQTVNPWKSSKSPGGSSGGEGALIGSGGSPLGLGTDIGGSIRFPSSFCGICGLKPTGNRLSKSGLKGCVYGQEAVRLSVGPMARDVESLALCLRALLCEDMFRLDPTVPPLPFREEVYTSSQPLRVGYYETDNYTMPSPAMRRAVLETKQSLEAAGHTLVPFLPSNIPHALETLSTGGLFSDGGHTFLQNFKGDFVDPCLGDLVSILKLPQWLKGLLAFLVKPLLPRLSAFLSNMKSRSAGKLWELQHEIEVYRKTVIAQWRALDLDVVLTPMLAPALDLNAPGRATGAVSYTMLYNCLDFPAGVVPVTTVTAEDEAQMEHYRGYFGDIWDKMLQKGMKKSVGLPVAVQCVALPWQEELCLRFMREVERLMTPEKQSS
Summary of the method: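 FAAH from solubilized liver plasma membrane extract, assayed at 20-22 °C at pH 7.0. Per the general assay footnote, the reaction buffer contained Tris, EDTA, glycerol and Triton X-100. Read-out was ¹⁴C-oleamide hydrolysis to oleic acid, followed by extraction, TLC separation and scintillation counting. Reaction time courses ran 10 min to 1 h. Only IC50 values are reported at this pH.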

[2] = biological target: T1, Fatty-acid amide hydrolase 1; test: Compound was tested for inhibitory potency against Fatty-acid amide hydrolase (FAAH) at pH 9.0
Summary of the method: (§1)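 Hydrolysis of ¹⁴C-oleamide to oleic acid was followed over 30 s to 15 min. Product was extracted, separated by TLC and quantified by scintillation counting.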

[3] = biological target: T1, Fatty-acid amide hydrolase 1; test: Inhibitory concentration against Fatty-acid amide hydrolase (FAAH) at pH 9.0; summary of the method: as §1
[4] = Acid dissociation constant value for the compound was determined; format: ADME
[5] = biological target: T1, Fatty-acid amide hydrolase 1; test: Concentration required to inhibit fatty acid amide hydrolase (FAAH) at pH 7.0
Summary of the method: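 Performed at pH 7.0 with solubilized liver plasma membrane extract as the FAAH source. ¹⁴C-oleamide breakdown to oleic acid was measured by extraction, TLC separation and scintillation counting. Reaction progress was monitored from 10 min to 1 h, and only IC50 values were derived.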

| Ki [2] | IC50 [3] | pKa [4] | IC50 [5] | SMILES | IC50 [1] |
| --- | --- | --- | --- | --- | --- |
| 550 nM | 1500 nM | – | – | CCCCCCCOC(=O)CC(=O)CBr | 2100 nM |
| – | > 100000 nM | – | – | CCCCCC[C@@H](C)OC(=O)CC(=O)CCC | – |
| – | > 100000 nM | 9 | – | CCCCCCCCC(=O)CC(C)=O | – |
| 390 nM | 1000 nM | – | 5300 nM | CCCCCCCC/C=C\CCCCCCCC(=O)CBr | – |
| – | > 100000 nM | 10.5 | – | CCCCCC[C@H](C)OC(=O)CC(C)=O | – |
| 1100 nM | 2900 nM | – | 700 nM | CCCCCC[C@@H](C)OC(=O)CC(=O)CCl | – |
| – | > 100000 nM | – | – | CCCCCC[C@@H](C)OC(=O)CC(=O)CC | – |
| 190 nM | 600 nM | – | 2500 nM | CCCCCCCC/C=C\CCCCOC(=O)CC(=O)CBr | – |
| – | > 100000 nM | – | – | CCCCCC[C@@H](C)OC(=O)CC(O)CBr (stereo partly drawn) | – |

| SMILES | Ki [2] | IC50 [3] | pKa [4] | IC50 [5] | IC50 [1] |
| --- | --- | --- | --- | --- | --- |
| CCCCCC[C@H](C)OC(=O)CC(=O)CBr | 1100 nM | 4000 nM | – | – | – |
| CCCCCC[C@@H](C)OC(=O)CC(=O)CBr | 800 nM | 2600 nM | 8.5 | – | 3100 nM |
| CCCCCCCC/C=C\CCCCCCCC(=O)C(F)(F)F | 250 nM | 600 nM | – | 9900 nM | – |
